Test results from PubChem BioAssay.
Activity calls are given as the source filed them.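 How the source made its calls, unless noted: active means inhibition above 20% together with a positive visual image hit; inconclusive means visual image hit but inhibition not above 20%; inactive means no visual image hit.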

Key:
[1] = inhibitors of TNFa-induced NFkB p65 translocation, primary screen, imaging, HUVEC, MLSMR starter and 10KST1 sets (AID 438); conditions: HUVEC TNFa-induced p65 nuclear translocation; cell count: measured here: nuclei count (cytotoxicity indicator), at 2.08 µM; inhibition: at 2 µM, stronger effect = higher value, 0% TNFa-plus-vehicle, 100% no-TNFa wells;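 further: compound added about 3h40 before a 20 min TNFalpha stimulation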;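 on inhibition: signal is the nuclear over cytoplasmic p65 intensity ratio per well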
[2] = inhibitors of E-selectin induction by TNFa, primary screen, imaging, HUVEC, immunofluorescence, MLSMR starter and 10KST1 sets (AID 487;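 active means visually confirmed hit in the image check and inhibition above 20%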;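 on inhibition: signal is fraction of cell area covered by stained E-selectin grains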;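 on nuclei count: 100% = median nuclei count of all wells on the same plate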); conditions: HUVEC TNFalpha-induced E-selectin immunofluorescence imaging, at 2 µM; inhibition: stronger effect = higher value; nuclei count: measured here: cell number, toxicity
[3] = DUSP6 inhibitors restoring Erk phosphorylation by chemical complementation, primary imaging in DUSP6-transfected HeLa (AID 609;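 active means compounds giving at least 50% inhibition in the cell-based MKP-3 phosphatase rescue imaging test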;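 on inhibition: phospho-Erk level distribution per well compared with pooled transfected vehicle control wells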); conditions: HeLa MKP-3 transfected, phospho-Erk imaging KS statistic, at 10 µM, cells stimulated with TPA for 15 min
[4] = biological target: Dual specificity protein phosphatase 6 (Homo sapiens) (UniProt Q16828); assay: as above; conditions: HeLa MKP-3 transfected, phospho-Erk imaging KS statistic; at 10 µM; stronger effect = higher value; cells stimulated with TPA for 15 min
[5] = biological target: Voltage-gated potassium channel subunit beta-2 (Rattus norvegicus) (UniProt P62483); assay: KvBeta enzyme negative modulators, primary screen, biochemical, NADPH fluorescence (AID 622;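 active means fluorescence slope higher than the sample average by over 3 SD, cut at about -0.22 in these data, passing the limit was not always enough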;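 further: slope of raw intensity against log time taken from 70 to 1610 s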); conditions: recombinant KvBeta, 4-cyanobenzaldehyde reduction, at 10 µM, stronger effect = higher value
[6] = biological target: Voltage-gated potassium channel subunit beta-2 (Rattus norvegicus) (UniProt P62483); assay: KvBeta positive modulators, primary screen, biochemical, NADPH fluorescence (AID 623;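 active means NADPH fluorescence slope more negative than the mean of all samples by about 3 SD, 99.7% confidence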;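 further: fluorescence intensity change per second fitted from 20 to 320 s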); conditions: Recombinant KvBeta, NADPH fluorescence decrease slope, 10 min; at 10 µM; stronger effect = lower value
[7] = biological target: Muscarinic acetylcholine receptor M4 (Homo sapiens) (UniProt P08173); assay: compounds altering M4/GIRK thallium flux, either direction, primary screen, M4 allosteric agonist project, cell-based, HEK293 M4/GIRK, BTC-AM (AID 625;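 active means fluorescence slope after compound addition differing from the mean of all tested samples at 99.7% confidence, mostly higher but some lower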;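 further: thallium influx through GIRK channels coupled to M4 in HEK293 cells with BTC-AM dye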); conditions: at 10 µM, actives lie on both sides
In short: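 Assay system: HEK293 cells with M4 receptor and GIRK channels / Controls: carbachol and DMSO controls / Schedule: 1 h dye loading, 2 min kinetic read / Technique: kinetic fluorescence with BTC-AM dye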

[8] = inhibitors of larval lipid processing in zebrafish, primary screen, whole organism, PED6 fluorescence, gall bladder and intestine (AID 686;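 active means a full or partial loss of lipid-probe fluorescence in the fish gall bladder, intestine or both, judged by eye; inactive means no fluorescence loss, or compound toxic to the fish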;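 further: larvae 5 to 7 days old with five fish per well; signal comes from phospholipase A2 cleavage of quenched PED6 carried via bile; overnight exposure to compound and PED6 before scoring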); conditions: Zebrafish larvae PED6 lipid processing, fluorescence scoring; screened at 20 µM (by protocol)
In short: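 Doses: 20 µM single dose. Test system: live zebrafish larvae aged 5-7 days, whole organism. Quantity: five larvae per well. Measured by: By-eye fluorescence microscopy. Reagent: ingested quenched lipid PED6 at 100 nM. Read-out: visual per-well fluorescence inhibition score. Times: overnight exposure of larvae to compound plus PED6.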

[9] = inhibitors of Chlamydomonas gravitaxis, primary screen, whole organism, Chlamydomonas reinhardtii, WT vs cilia-less mutant, absorbance, 96-well (AID 463189;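 active means inhibition at or above 50% relative to wild type and mutant plate controls; inactive means inhibition below 50%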;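 further: 0% = wild type cc124 cells in DMSO and 100% = ciliumless bld1 mutant cells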); conditions: OD600 absorbance, 2 days, at 10 µM, stronger effect = higher value
[10] = measured here: cell density z-score
[11] = measured here: nuclear c-Myc green intensity z-score
[12] = measured here: nuclear pErk red intensity z-score, stronger effect = higher value

Voltage-gated potassium channel subunit beta-2 (Rattus norvegicus), sequence (P62483 whole entry, looked up): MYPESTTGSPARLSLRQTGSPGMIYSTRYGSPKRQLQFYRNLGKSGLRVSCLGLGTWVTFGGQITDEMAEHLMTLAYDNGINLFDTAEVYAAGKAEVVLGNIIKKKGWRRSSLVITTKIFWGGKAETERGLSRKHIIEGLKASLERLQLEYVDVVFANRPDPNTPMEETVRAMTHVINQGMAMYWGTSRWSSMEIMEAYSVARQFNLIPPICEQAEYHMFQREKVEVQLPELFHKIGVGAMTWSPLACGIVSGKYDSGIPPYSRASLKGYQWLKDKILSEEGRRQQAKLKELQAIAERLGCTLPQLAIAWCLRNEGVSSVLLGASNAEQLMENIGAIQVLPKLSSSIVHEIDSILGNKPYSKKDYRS
Muscarinic acetylcholine receptor M4 (Homo sapiens), sequence (P08173 whole entry, looked up): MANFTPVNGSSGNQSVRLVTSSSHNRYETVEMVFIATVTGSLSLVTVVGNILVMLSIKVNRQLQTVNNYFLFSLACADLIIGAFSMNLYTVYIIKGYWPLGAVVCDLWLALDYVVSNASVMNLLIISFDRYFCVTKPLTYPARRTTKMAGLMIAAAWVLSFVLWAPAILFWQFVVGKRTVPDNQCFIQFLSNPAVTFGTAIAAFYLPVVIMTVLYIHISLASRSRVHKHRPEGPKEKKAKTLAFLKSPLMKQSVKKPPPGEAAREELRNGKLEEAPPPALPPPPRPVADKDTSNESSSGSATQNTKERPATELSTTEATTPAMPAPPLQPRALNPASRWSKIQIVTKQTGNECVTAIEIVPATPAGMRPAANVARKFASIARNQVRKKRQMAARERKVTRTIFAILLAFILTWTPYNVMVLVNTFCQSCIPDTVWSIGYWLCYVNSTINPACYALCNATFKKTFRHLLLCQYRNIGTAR
Dual specificity protein phosphatase 6 (Homo sapiens), sequence (Q16828 whole entry, looked up): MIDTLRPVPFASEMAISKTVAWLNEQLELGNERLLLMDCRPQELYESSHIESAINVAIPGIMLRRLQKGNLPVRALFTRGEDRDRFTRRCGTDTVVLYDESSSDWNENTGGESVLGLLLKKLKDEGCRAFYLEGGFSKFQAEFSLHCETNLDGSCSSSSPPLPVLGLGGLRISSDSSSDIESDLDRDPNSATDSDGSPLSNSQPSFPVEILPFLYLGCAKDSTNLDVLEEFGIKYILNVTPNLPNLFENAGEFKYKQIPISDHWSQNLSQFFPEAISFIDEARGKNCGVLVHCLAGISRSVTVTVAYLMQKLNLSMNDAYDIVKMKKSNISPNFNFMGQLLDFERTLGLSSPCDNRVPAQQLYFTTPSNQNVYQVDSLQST

SMILES	cell count [1]	inhibition [1]	inhibition [2]	nuclei count [2]	z-score [3, 10]	z-score [3, 11]	z-score [3, 12]	inhibition [4]	fluorescence slope [5]	NADPH fluorescence slope [6]	fluorescence slope [7]	outcome [8]	inhibition [9]
CC(=O)Nc1ccc(OC(=O)CC2SC(=O)NC2=O)cc1 (stereo unspecified)	552	-6.8% (inactive)	-32.3% (inactive)	97.7%	-1.89	0.746	-1.34	-2.91% (inactive)	-0.469 (inactive)	-3.2e-05 (inactive)	0.00549 (inactive)	inactive	-6.84% (inactive)
CC1(C)Cc2c(C#N)c(SCCOc3ccccc3)nc(N3CCOCC3)c2CO1	387	-7.4% (inactive)	-56.3% (inactive)	82.1%	-1.25	1.29	1.84	5.42% (inactive)	-0.415 (inactive)	-3.7e-05 (inactive)	0.00791 (inactive)	inactive	25.7% (inactive)
COC(=O)c1sc(NC(=O)c2oc3ccccc3c2C)nc1C	594	-0.2% (inactive)	-146% (inactive)	150%	0.222	-0.561	-0.214	25.8% (inactive)	-0.269 (inactive)	-4e-05 (inactive)	0.00832 (inactive)	inactive	-10.3% (inactive)
CCN(CC)C(=O)COn1c(SCC(=O)N(CC)CC)nc2ccccc2c1=O	714	1% (inactive)	10.1% (inactive)	161%	-0.154	-0.248	0.329	-1.12% (inactive)	-0.42 (inactive)	-4.1e-05 (inactive)	0.00498 (inactive)	inactive	-1.16% (inactive)
CCOC(=O)c1c(-c2cccs2)csc1NC(=O)c1ccncc1	469	-0.7% (inactive)	-21.4% (inactive)	128%	0.172	0.303	-0.644	4.37% (inactive)	-0.308 (inactive)	-2.8e-05 (inactive)	0.00693 (inactive)	inactive	12.5% (inactive)
CN1CCc2c(n(CC(O)CN3C(=O)c4ccccc4S3(=O)=O)c3ccccc23)C1=O (stereo unspecified)	678	-11.7% (inactive)	-109% (inactive)	158%	1.84	-0.542	-1.28	6.04% (inactive)	-0.488 (inactive)	-3.3e-05 (inactive)	0.00494 (inactive)	inactive	6.44% (inactive)
C=CCN=C(C)C1=C(O)CCC1=O	637	3.3% (inactive)	-33.6% (inactive)	116%	-0.646	0.913	-0.284	-2.09% (inactive)	-0.445 (inactive)	-6.8e-05 (inactive)	0.0054 (inactive)	inactive	11.3% (inactive)
O=C(CSc1nc2ccccc2c(=O)n1CC1CCCCC1)N1CCOCC1	369	-5.3% (inactive)	-6.6% (inactive)	136%	-0.271	-0.657	-0.609	7.42% (inactive)	-0.465 (inactive)	-8.1e-05 (inactive)	0.00433 (inactive)	inactive	-8.49% (inactive)
CN(CCCCCC(=O)/C=N/O)Cc1ccccc1	673	-7.2% (inactive)	-29.9% (inactive)	182%	-0.259	-0.553	-0.0581	-9.53% (inactive)	-0.493 (inactive)	-9.8e-05 (inactive)	0.00525 (inactive)	inactive	23.8% (inactive)
CCOc1ccc2c(c1)n([O-])c1c([n+]2=O)CCCC1	345	6.9% (inactive)	-31.4% (inactive)	84.7%	-0.67	0.548	-1.91	23.4% (inactive)	-0.4 (inactive)	-0.000101 (inactive)	0.0052 (inactive)	inactive	32.8% (inactive)
Cc1ccc(N2CC(C(=O)Nc3ccc(N(C)C)cc3)CC2=O)cc1C (stereo unspecified)	477	-7.1% (inactive)	-76.8% (inactive)	107%	-1.37	0.307	1.15	-1.98% (inactive)	-0.411 (inactive)	-9.5e-07 (inactive)	0.00461 (inactive)	inactive	-1.65% (inactive)
Cc1cc(OCC(=O)Nn2cnnc2)ccc1Br	529	-8.3% (inactive)	-72.3% (inactive)	119%	0.551	0.431	0.858	-6.59% (inactive)	-0.433 (inactive)	-0.00012 (inactive)	0.00434 (inactive)	inactive	-9.18% (inactive)
CC(C)OCCCNc1ncnc2c1cnn2-c1ccccc1	571	-10.1% (inactive)	45.3% (inactive)	117%	0.477	1.09	-0.0471	15.4% (inactive)	-0.377 (inactive)	-5.1e-05 (inactive)	0.00537 (inactive)	inactive	18.2% (inactive)
Cc1cc(C(=O)O)c(CSc2ncn[nH]2)o1	652	-7.4% (inactive)	-48.6% (inactive)	174%	-1.18	1.91	1.7	-5.81% (inactive)	-0.455 (inactive)	-0.000158 (inactive)	0.0045 (inactive)	inactive	-11% (inactive)
Cc1ccc(-n2ncc3c(NCCCOC(C)C)ncnc32)c(C)c1	586	-13.1% (inactive)	45.2% (inactive)	161%	-1.65	1.1	-0.077	1.42% (inactive)	-0.408 (inactive)	-4.3e-05 (inactive)	0.00603 (inactive)	inactive	39% (inactive)
C=CCOn1c(=O)c(-c2ccc(OC)cc2)[n+]([O-])c2ccccc21	586	-10.1% (inactive)	-77.9% (inactive)	148%	0.271	0.00215	-0.813	13.9% (inactive)	-0.416 (inactive)	-5.2e-05 (inactive)	0.00502 (inactive)	inactive	19.7% (inactive)
CC1(C)Cc2c(c(N3CCCCC3)[nH]c(=S)c2C#N)CS1	574	-7.8% (inactive)	-103% (inactive)	151%	-0.509	-1.94	0.0392	-10.6% (inactive)	-0.479 (inactive)	-0.000148 (inactive)	0.00629 (inactive)	inactive	12.9% (inactive)
CCN(CC)CCNc1ncnc2c1[nH]c1ccc(OC)cc12	595	-7.6% (inactive)	-67.9% (inactive)	150%	1.23	-0.0798	-1.12	3.42% (inactive)	-0.236 (inactive)	1.1e-06 (inactive)	0.00672 (inactive)	inactive	6% (inactive)
CCCCSc1nc(N)c(C#N)c(-c2cccs2)c1C#N	652	-3.4% (inactive)	-1.9% (inactive)	141%	1.43	0.907	-0.946	-4.7% (inactive)	-0.432 (inactive)	-1.7e-05 (inactive)	0.00886 (inactive)	inactive	-8.35% (inactive)
Cc1cc(=O)oc(C)c1C(=O)NCC1CCCO1 (stereo unspecified)	606	9.1% (inactive)	-24.6% (inactive)	123%	0.0605	0.0774	0.0396	5.35% (inactive)	-0.441 (inactive)	-4.3e-05 (inactive)	0.00527 (inactive)	inactive	5.07% (inactive)
Cc1cc(=O)oc(C)c1C(=O)Nc1ccc2nsnc2c1	517	-2% (inactive)	3.2% (inactive)	164%	0.355	0.546	0.697	5.95% (inactive)	-0.278 (inactive)	-2.8e-05 (inactive)	0.00564 (inactive)	inactive	-6.75% (inactive)
O=C(c1ccc(-n2cnnn2)cc1)N1CCOCC1	670	-3.5% (inactive)	18.9% (inactive)	171%	0.439	-0.115	0.866	4.72% (inactive)	-0.492 (inactive)	-4.1e-05 (inactive)	0.00579 (inactive)	inactive	-1.94% (inactive)
CCCCc1[nH]c(=O)c(C#N)c2c1CSC(C)(C)C2	551	0.5% (inactive)	-122% (inactive)	132%	0.749	0.642	-1.4	17.4% (inactive)	-0.482 (inactive)	-0.000112 (inactive)	0.00497 (inactive)	inactive	0.152% (inactive)
O=C1C2ON(c3ccccc3)C(c3cccnc3)C2C(=O)N1c1ccc(Cl)c(Cl)c1 (stereo unspecified)	666	-5.7% (inactive)	-61.8% (inactive)	147%	-0.87	0.124	-0.00603	-5.62% (inactive)	-0.479 (inactive)	-2.8e-05 (inactive)	0.00562 (inactive)	inactive	11.2% (inactive)
Cc1cc(C)n(CC(=O)c2ccccc2)c(=O)c1C#N	470	-3.8% (inactive)	-112% (inactive)	157%	-1.09	0.551	0.941	-3.95% (inactive)	-0.432 (inactive)	-4.1e-05 (inactive)	0.0047 (inactive)	inactive	-1.97% (inactive)
CCN(CC)c1nc(C)c2c(c1C#N)CC(C)(C)OC2	491	-5.9% (inactive)	-142% (inactive)	118%	-2.08	0.916	-0.636	13.4% (inactive)	-0.462 (inactive)	-1.1e-05 (inactive)	0.00447 (inactive)	inactive	-9.09% (inactive)
O=C(/C=N/O)NCCCN1CCOCC1	682	-11.2% (inactive)	3.2% (inactive)	168%	-1.5	-0.495	2.77	-15.1% (inactive)	-0.477 (inactive)	-7.4e-05 (inactive)	0.00666 (inactive)	inactive	5.9% (inactive)
